Here are results for twelve molecules from ChEMBL document CHEMBL3580583, “17-Norpimaranes and (9βH)-17-Norpimaranes from the Tuber of Icacina trichantha” (J Nat Prod, 2015).

Common to all, as to assay type: functional, cell-based
Test [1] deals with MDA-MB-435. The experiment in a line: Cytotoxicity against human MDA-MB-435 cells assessed as cell viability after 72 hrs by commercial absorbance assay. Conditions: MDA-MB-435, 72 h. In a few lines:
(§1)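 Cells from ATCC grown at 37°C, 5% CO₂ in RPMI 1640 with 10% FBS, penicillin 100 units/mL and streptomycin 100 µg/mL. Log-phase cells were trypsinized, washed twice, seeded at 5,000/well and incubated overnight. Samples in DMSO were added at 20, 4, 0.8, 0.16 and 0.032 µM (0.5% DMSO) for 72 h at 37°C. Viability was read by CellTiter 96 AQueous One absorbance; IC₅₀ relative to DMSO control.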

The subject of test [2] is MDA-MB-231. The experiment in a line: Cytotoxicity against human MDA-MB-231 cells assessed as cell viability after 72 hrs by commercial absorbance assay. Conditions: MDA-MB-231, 72 h. In a few lines: as §1
In test [3] the test system is OVCAR-3. Description: Cytotoxicity against human OVCAR3 cells assessed as cell viability after 72 hrs by commercial absorbance assay. Conditions: OVCAR-3, 72 h. In a few lines:
as §1

Structures are written as SMILES.

In general, IC50 refers to the concentration that gives 50% inhibition. On to `C[C@@]12CC[C@@H]3C(=C[C@H]4OC(=O)[C@]5(C)[C@H]4[C@]34CCC5(O)OC4)[C@]1(O)OC[C@H]2O`, for which the results for the 50% inhibitory concentration (IC50) in test [1], in test [2] and in test [3] were 1.25 µM, 7.3 µM and 7.55 µM, respectively.
The corresponding values for `C[C@@]12CC[C@@H]3C(=C[C@H]4OC(=O)[C@]5(C)[C@H]4[C@]34CCC5(O)OC4)[C@@H]1OC[C@H]2O` are 1.65 µM, 3.74 µM and 4.12 µM.
For `C[C@]12C(=O)O[C@@H]3C[C@H]4C5=C(CC[C@H]4[C@@]4(CCC1(O)OC4)[C@@H]32)C(=O)CO5`, the IC50 in test [1] turned out to be 0.66 µM; in test [2], 0.67 µM; in test [3], 1.05 µM.
For `C[C@]12C(=O)O[C@@H]3C[C@H]4c5occc5C(=O)C[C@H]4[C@@]4(COC1(O)C[C@@H]4O)[C@@H]32`, in that order: 6.44 µM, 10.8 µM and 18.7 µM.
As for `C[C@]12C(=O)O[C@@H]3Cc4c(ccc5ccoc45)C4(CCC1(O)OC4)[C@@H]32` (stereo partly specified), the 50% inhibitory concentration (IC50) in test [1] was greater than 20 µM; in test [2], greater than 20 µM; in test [3], 17.8 µM.
In the case of `COc1cc2c(c3occc13)C[C@H]1OC(=O)[C@]3(C)[C@H]1C21CCC3(O)OC1` (stereo partly specified), the IC50 in test [1], in test [2] and in test [3] was greater than 20 µM in each case.
In the case of `COc1cc2c(c3occc13)C[C@H]1OC(=O)[C@]3(C)[C@H]1[C@@]21CO[C@](O)(C1)[C@@H]3O`, the 50% inhibitory concentration (IC50) in test [1], in test [2] and in test [3] was greater than 20 µM in each case.
With `COc1cc2c(c3occc13)C[C@H]1OC(=O)[C@]3(C)[C@H]1[C@@]21CO[C@](O)(C1)[C@H]3O`, the half-maximal inhibitory concentration (IC50) in test [1], in test [2] and in test [3] was greater than 20 µM throughout.
With `C[C@]12C(=O)O[C@@H]3C[C@H]4c5occc5C(=O)C[C@H]4C4(CCC1(O)OC4)[C@@H]32` (stereo partly specified), the half-maximal inhibitory concentration (IC50) in test [1], in test [2] and in test [3] was greater than 20 µM each time.
In the case of `C[C@]12C(=O)O[C@@H]3C[C@@]4(O)c5occc5C(=O)C[C@H]4C4(CCC1(O)OC4)[C@@H]32` (stereo partly specified), the IC50 was 6.16 µM in test [1], 8.94 µM in test [2] and 10.5 µM in test [3].
Take `C[C@]12C(=O)O[C@@H]3C[C@@H]4[C@@H](CCC5=CC(=O)O[C@@H]54)C4(CCC1(O)OC4)[C@@H]32` (stereo partly specified): the half-maximal inhibitory concentration (IC50) in test [1], in test [2] and in test [3] was greater than 20 µM throughout.
As for `CC[C@]1(O)C[C@@H]2CN(CCc3c([nH]c4ccccc34)[C@@](C(=O)OC)(c3cc4c(cc3OC)N(C)[C@H]3[C@@](O)(C(=O)OC)[C@H](OC(C)=O)[C@]5(CC)C=CCN6CC[C@]43[C@@H]65)C2)C1` [VINBLASTINE], the IC50 in test [1] was 0.00049 µM; in test [2] it was 0.00878 µM; in test [3], 0.00182 µM.
